Screening results from PubChem BioAssay.
Sampled rows, rich in hits. Any-hit rate of the full collection: about 2.1%.
FN deposit inh = fibronectin deposition inhibition; inhibition, % at 12.6 µM; AID 743247; hit rate 0.086% among 350,000; AH1F fibroblasts, Alexa488-fibronectin deposition fluorescence, overnight;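 active means mean inhibition across replicates of 30% or more, regardless of how many single replicates reach that level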;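 further: positive control wells lacked labelled fibronectin entirely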
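Assay system: AH1F fibroblast monolayer, labelled fibronectin deposition. Amount: 10000 cells per well. Also added: labelled fibronectin 24 nM. Compound: single-point pinned compound. Incubation: cell attachment 1 h, compound and FN exposure overnight. Detection: fluorescence after three HBSS washes, excitation 485 nm, emission 525 nm. Read-out: inhibition of fibronectin deposition signal.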
aSyn 5UTR inh = MLPCN primary screen, SNCA 5' untranslated region; alpha-synuclein 5'UTR reporter, inhibitor activity; inhibition, % (tested at 7.5 µM); AID 1813; hit rate 0.82% among 300,000; in the data active means inhibition above about 60%;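 further: H4 neuroglioblastoma cells stably carrying SNCA 5'UTR luciferase fusion; 0% = DMSO wells and 100% = positive control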
Shn3 inh set2 = inhibitors of Schnurri-3 3'UTR reporter in osteoblasts | Clone20 osteoblast Shn3 3'UTR firefly luciferase, 24 h | inhibition, % at 12.5 µM | hit rate 0.52% among 360,000;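 active means mean inhibition of at least 75% with every replicate also reaching 75%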;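 further: 0% = median of neutral control wells and 100% = pilot-screen positive control compound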
PAX8 inh HTS = PAX8 transcriptional activity inhibition; hit rate 1.2% among 360,000; RMG-I TPO-luciferase reporter, SteadyGlo, 24 h; inhibition, % at 12.6 µM;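 active means mean replicate inhibition at least 60% with every replicate also reaching 60%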;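 further: luciferase light reporting Pax8 driven TPO promoter activity; plate controls were median of neutral control wells for no effect and mitoxantrone controls for full effect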
EBV LMP1 NFkB = Epstein-Barr LMP1 NF-kappaB reporter inhibition. LMP1-induced NF-kappaB luciferase reporter cells, luminescence. inhibition, % at 12.5 µM. hit rate 0.69% among 350,000. AID 504558; in the data active means inhibition above about 41%;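 further: 0% = neutral control wells and 100% = reference inhibitor control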
EWS-Fli block = EWS/Fli transcriptional activity inhibition. A673 NR0B1-luciferase reporter, viability-normalised. inhibition, % at 12.6 µM. hit rate 0.67% among 350,000. AID 651661;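 active means mean inhibition of at least 50% after viability correction, with every replicate also passing that limit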;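 further: firefly luciferase signal divided by Alamar Blue viability fluorescence both relative to DMSO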
The depositor's hits bear a star; / = no result shown.

SMILES	FN deposit inh	aSyn 5UTR inh	Shn3 inh set2	PAX8 inh HTS	EBV LMP1 NFkB	EWS-Fli block
CCCN1C(=O)S/C(=C\c2ccc(N3CCOCC3)o2)C1=O	/	-94.0	89.2*	6.0	-1.5	14.9
Cc1cc(C)c(S(=O)(=O)Nc2cc(SCC(=O)O)c(O)c3ccccc23)cc1C	/	66.8*	/	/	/	/
Cc1nn(-c2ccccc2)c2nc(N)c(C#N)c(-c3ccc(O)c(O)c3)c12	8.7	35.3	20.2	6.3	1.4	14.5
CCC(=O)Nc1ccc2c(c1)C(=O)N(C)C[C@@H](OC)[C@@H](C)CN(CCc1ccccc1)[C@@H](C)CO2	-12.0	/	/	3.6	/	-10.1
COc1cc(C=O)ccc1O	5.5	/	-7.0	-16.0	/	5.9
O=C(Nc1nc2c(s1)CCCC2)c1nn(Cc2ccccc2)c(=O)c2ccccc12	-7.3	20.9	16.2	-0.3	4.3	-1.9
C[C@H](CO)N1C[C@H](C)[C@@H](CN(C)C(=O)Nc2ccc3c(c2)OCO3)Oc2c(NC(=O)C3CCOCC3)cccc2C1=O	10.4	/	/	-18.3	/	4.3
C[C@@H]1CCCCO[C@H](CN(C)Cc2ccc(C(F)(F)F)cc2)[C@H](C)CN([C@H](C)CO)C(=O)c2cc(NC(=O)c3ccccc3)ccc2O1	/	/	/	99.2*	/	20.4
CCCC(=O)Nc1ccc2c(c1)OC[C@H](C)N(CC1CCCC1)C[C@H](C)[C@@H](OC)CN(C)C2=O	-14.4	/	/	-5.7	/	-2.8
COc1ccccc1CNC(=O)c1ccc2nc3[nH]c4ccccc4c3nc2c1	9.6	-12.6	-14.4	161.8*	-37.4	-23.4
CC(C)C(=O)NC(c1ccc(N(C)C)cc1)c1c(O)ccc2ccccc12 (stereo unspecified)	-0.1	-1.1	/	13.7	-9.7	-6.7
Cc1cc(/C=N/NC(=O)C(=O)N2CCCC2)c(C)n1-c1cccc(Br)c1	/	13.4	9.8	/	18.6	/
COc1ccc(S(=O)(=O)N[C@@H]2CC[C@H](CC(=O)N3CCN(c4ccccc4)CC3)O[C@@H]2CO)cc1	0.3	/	/	4.2	/	8.8
CCOc1cc(/C=N/NC(=O)Cc2ccc(C(F)(F)F)cc2[N+](=O)[O-])c(Br)cc1OC	0.8	-2.8	22.8	8.2	-30.2	/
COc1cccc(-c2cn3nc(C)c(C)nc3n2)c1	/	-69.9	-20.8	/	5.6	/
Cc1ccc(N(CC(=O)NCc2ccco2)S(=O)(=O)c2ccccc2)cc1	30.1*	-29.9	-5.8	-3.8	1.0	/
NCCOc1ccccc1-c1ccccc1	/	12.8	7.3	/	-2.8	/
CCc1ccc(C2=NNC(=Nc3cccc(S(=O)(=O)N(C)C)c3)SC2)cc1	-14.7	-16.5	76.4	103.6*	-2.9	36.4
C[C@@H]1CCCCO[C@H](CN(C)C(=O)NC2CCCCC2)[C@H](C)CN([C@@H](C)CO)C(=O)c2cc(NC(=O)Nc3ccc(C(F)(F)F)cc3)ccc2O1	/	/	/	71.4*	/	3.0
C(=N\Nc1ccc2nncn2n1)/c1ccccn1	5.9	66.6*	31.0	2.8	-13.8	-1.9
C[C@@H]1CCCCO[C@H](CN(C)S(=O)(=O)c2ccc(F)cc2)[C@@H](C)CN([C@@H](C)CO)C(=O)c2cc(NC(=O)Nc3ccc(C(F)(F)F)cc3)ccc2O1	-10.7	/	/	64.5*	/	48.5
C=CCn1c(O)c(N=NC(=S)Nc2ccccc2F)c2ccccc21	18.5	67.4*	75.0	38.9	60.2*	34.3
Cc1ccc(OCC(=O)Nc2sc3c(c2C#N)CC(C)(C)NC3(C)C)cc1	26.3	-7.0	-23.7	-11.8	1.6	-16.3
Cc1ccc(S(=O)(=O)Nc2ccc3c(c2)CC(=O)N([C@@H](C)CO)C[C@H](C)[C@@H](CN(C)S(=O)(=O)c2ccc(Cl)cc2)O3)cc1	/	/	/	16.3	/	21.7
